Assay outcomes: PubChem, several laboratories
Only some compounds are listed: those with a hit (about 2.9% of all), similar ones and a draw of the others.
IMP-1 inhibitor: IMP-1 metallo-beta-lactamase inhibitors, primary screen, biochemical, epi-absorbance readout, Pseudomonas aeruginosa enzyme | metallo-beta-lactamase IMP-1 (Pseudomonas aeruginosa) | inhibition, % at 5.6 µM | purified IMP-1, nitrocefin hydrolysis, epi-absorbance fluorescence | AID 1556, 2009 | 0.45% of 290,000 active;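 active = inhibition above the mean plus 3 SD of all compounds in the same screening run, cut at about 4.5% in these data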;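 also: 0% = IMP-1 with DMSO and 100% = DMSO wells lacking enzyme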
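system = purified recombinant IMP-1 beta-lactamase | amount = 0.2 nM IMP-1, as dispensed | medium = HEPES buffer pH 7.1 with ZnSO4 and Brij 35 | times = 25 °C, 15 min preincubation, 25 min reaction | detection = plate fluorescence quenching by hydrolysis product, ex 480/em 530 nm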
VIM-2 inhibitor: VIM-2 metallo-beta-lactamase inhibitors, primary screen, biochemical, epi-absorbance readout, Pseudomonas aeruginosa enzyme; 0.89% of 290,000 active; purified VIM-2, nitrocefin hydrolysis, epi-absorbance fluorescence; inhibition, % at 5.6 µM;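 active = inhibition above the mean of all tested compounds plus 3 SD, cutoff set per screening run, cut at about 7.5% in these data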;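 also: red hydrolysis product quenches plate fluorescence so inhibitors raise well fluorescence; 0% = enzyme with DMSO and 100% = DMSO without enzyme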
FID counter: compounds displacing fluorescent DNA intercalator, primary screen, artefact control for HCV NS3 helicase inhibitor project, biochemical, FID fluorescence; DNA fluorescent intercalator displacement; 0.17% of 290,000 active; AID 1845, 2009; inhibition, % at 7.9 µM; in the data active = inhibition above about 37%;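 also: 0% = vehicle and 100% = reference compound; higher means more ethidium bromide displaced from hairpin DNA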
UBC9 SUMO inh: inhibitors of in vitro SUMOylation cascade, primary screen, biochemical, HTRF, uHTS. SUMO-conjugating enzyme UBC9 (Homo sapiens), P63279. HTRF SUMOylation assay, SAE1/SAE2 + UBC9. inhibition, % at 35 µM. 0.36% of 290,000 active. AID 2006, 2009; in the data active = inhibition above about 50%, passing the limit was not always enough
Target sequence (P63279 whole entry, looked up): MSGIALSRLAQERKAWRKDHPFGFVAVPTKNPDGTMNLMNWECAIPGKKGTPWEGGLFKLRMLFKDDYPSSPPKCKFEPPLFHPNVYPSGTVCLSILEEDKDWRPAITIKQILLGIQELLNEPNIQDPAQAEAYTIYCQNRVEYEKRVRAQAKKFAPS
Mot1-301 SUMO: yeast Mot1-301 growth rescue at high temperature, primary screen, SUMOylation pathway inhibitor project, S. cerevisiae, ATP luminescence, 38.5C; 1% of 320,000 active; growth rescue, % at 18.8 µM; S. cerevisiae Mot1-301 growth rescue; percent above DMSO median, 100 means doubled;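 active = every valid replicate shows activation above 250% relative to neutral control wells; inactive = the rest, any valid replicate at or below 250%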;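 also: OY570 slx delta 5 strain wells were the positive control but not used for scaling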
NALP1 inh: NALP1 inflammasome inhibitors in reconstituted yeast, colorimetric, S. cerevisiae, triplicate retest; AID 2071, 2009; S. cerevisiae NALP1/ASC/caspase-1 growth, X-gal OD620, 72 h; inhibition, % at 10 µM; 0.61% of 280,000 active; in the data active = inhibition mostly above about 24%, no sharp cut-off; inactive = mostly below about 32%
The depositor's hits bear a star; x = not tested or not shown.

SMILES | IMP-1 inhibitor | VIM-2 inhibitor | FID counter | UBC9 SUMO inh | Mot1-301 SUMO | NALP1 inh
Cc1c(C)c2cc(Cl)c(O)c(CN3CCN(C)CC3)c2oc1=O | 6.2* | 3.8 | -0.8 | 52.1* | -2.0 | 14.2
O=C(CSc1nnc(NC(=O)c2c(F)cccc2F)s1)NCc1ccc(F)cc1 | x | x | x | x | 670.2* | x
O=C(Nc1nnc(-c2cccs2)o1)c1cccc(F)c1 | -4.5 | -1.2 | -7.2 | x | 33.8 | x
Cc1nc(N[C@@H](Cc2c[nH]c3ccccc23)C(=O)O)c2oc3ccccc3c2n1 | -0.6 | 8.8* | -25.4 | -15.4 | 74.7 | 2.5
C=CC[N+]1(CC#CCOC(c2ccccc2)c2ccccc2)CCOCC1 | -2.0 | -2.4 | 21.9 | -13.4 | -19.5 | 18.0
C#CCOCCOCCOCCNc1nc(N2CCN(C(=O)[C@H](CCC(=O)O)n3cc(C(N)CO)nn3)CC2)nc(N2CCN(C(=O)[C@H](Cc3cc4ccccc4[nH]3)n3cc(C(N)[C@H](C)CC)nn3)CC2)n1 (stereo partly drawn) | -3.6 | -4.2 | 17.7 | -16.6 | -0.2 | 4.3
CN1CCCc2cc3c(C(F)(F)F)cc(=O)oc3nc21 | 0.8 | 3.8 | -1.9 | 62.0* | -6.4 | 13.8
Cc1onc(-c2ccccc2)c1C(=O)N/N=C/c1cccc(O)c1 | -0.8 | -3.7 | -1.0 | -5.7 | -21.5 | 19.7
Nc1nc2ccc(C(=O)Nc3ccccc3)cc2s1 | -3.7 | -2.3 | 2.5 | 3.0 | 281.8* | 11.6
O=C1C=CC(=O)N1c1cccc(-c2ccccc2)c1 | -4.4 | -1.3 | 4.8 | 38.0 | 62.7 | 14.5
Cc1c(C)c2ccc(OC(C)C(=O)NC3CC(C)(C)NC(C)(C)C3)cc2oc1=O (stereo not drawn) | -2.3 | 6.5 | 11.6 | x | 96.8 | 1.7
Cc1ccc(NC(=O)Cn2c(=O)oc3cc(S(=O)(=O)N4CCC(C)CC4)ccc32)cc1C | -5.2 | -4.0 | -3.5 | 50.2* | 0.9 | -12.4
O=C(O)CCCCNCc1ccccc1 | -2.8 | -2.4 | 2.5 | 1.6 | -15.0 | 40.5*
c1ccc(-c2noc(-c3ccco3)n2)nc1 | -0.2 | -4.6 | 0.4 | 14.2 | -3.6 | 2.2
CC[n+]1ccc(/C=C/c2ccc(N(C)C)cc2)c2ccccc21 | -10.3 | -7.0 | 56.7* | -247.1 | x | 44.6*
Cc1cc(N2CCN(C)CC2)nc2ccc(NC(=O)c3ccccc3F)cc12 | -1.4 | -3.8 | 34.5 | -3.5 | -4.9 | 9.1
CCN(CC)C(=O)Cn1c(=O)n(CCCCCC(=O)Nc2ccccc2)c(=O)c2sccc21 | -0.8 | -3.6 | -4.5 | 8.9 | 3.0 | 22.6
N#Cc1nc(/C=C/c2ccccc2)oc1NCCCN1CCOCC1 | -2.1 | 0.7 | 0.8 | 49.2 | -0.3 | x
Cc1nc2ccc(NS(=O)(=O)c3ccc(F)c(C)c3)cc2[nH]1 | -3.8 | -1.9 | 2.8 | 8.2 | -12.8 | 21.7
CCNc1nc(-c2cc(C)n(Cc3ccco3)c2C)cs1 | -0.2 | -3.3 | -17.3 | 55.9* | 2.9 | 9.6
NNC(=S)NCc1cccnc1 | -3.6 | -3.8 | -4.9 | 8.2 | -7.7 | 73.8*
O=C(Nc1ccc(-c2nc3ccccc3o2)cc1)c1ccc2c(c1)OCO2 | -2.2 | -1.1 | 0.1 | 30.7 | -14.5 | x
COc1ccc(N=C2S/C(=C\c3ccc(C)o3)C(=O)N2CC(C)C)cc1 | -5.0 | -1.3 | -1.2 | -15.4 | 133.0 | 39.9*
CCOc1ccc(NC(=O)c2ccc(NC(=O)c3ccc(CN4CCOCC4)cc3)cc2)cc1 | -2.6 | -1.2 | -4.4 | x | -10.5 | x
CCn1c2c(c3cc(C(=O)O)ccc31)CCCC2=O | -2.2 | -1.2 | -4.2 | 10.9 | -13.7 | -4.5
SMILES | IMP-1 inhibitor | VIM-2 inhibitor | FID counter | UBC9 SUMO inh | Mot1-301 SUMO | NALP1 inh
CCCCC(=O)N(Cc1ccc(-c2ccccc2-c2nn[nH]n2)cc1)[C@H](C(=O)O)C(C)C | 11.0* | -2.7 | -31.4 | 11.0 | -2.5 | -1.3
CCN(CC)CCN1C(=O)C(=O)/C(=C(/O)c2ccc(S(=O)(=O)N3CCOCC3)cc2)C1c1ccc(Cl)cc1 (stereo not drawn) | -2.5 | -3.6 | -11.0 | 11.5 | 12.3 | 9.5
COc1ccc(C(=O)Nc2ccc(Cn3ccnc3)cc2)cc1OC | -3.3 | 8.5* | -3.2 | 9.1 | 5.5 | -9.9
CCCCNc1c([N+](=O)[O-])c(=O)n(C)c2ccccc12 | -0.5 | -0.9 | -4.1 | 1.4 | -7.2 | 4.6
CN(C)c1ccc(C(=S)N2CCCCCC2)cc1 | 5.5* | -2.0 | -7.7 | -0.9 | -2.8 | 12.3
COc1ccc(Cl)cc1-c1n[nH]c(=S)n1C | -1.5 | -1.9 | 0.0 | -0.2 | -18.7 | 29.8
O=C(Nc1ccc(Br)cc1)c1cc(-c2cccs2)on1 | 11.1* | -1.1 | -3.9 | 10.7 | -9.6 | 18.3
Cn1c(C(=O)N2CCCC2)cc2c(=O)n(C)c3ccccc3c21 | -3.1 | 4.9 | -17.0 | 12.0 | x | 13.2
Cn1c(C(=O)NCCN2CCOCC2)cc2c(=O)n3ccccc3nc21 | -0.6 | 8.3* | -6.3 | x | 0.4 | 17.2
Cc1ccc(CCN2CC(C(=O)NCCCN3CCCCC3)CC2=O)cc1 (stereo not drawn) | -2.8 | -1.5 | 4.6 | x | 14.0 | 3.1
CCc1cccc(CC)c1NC(=O)COC(=O)C1(C)CC1(Cl)Cl (stereo not drawn) | -2.7 | -1.9 | -20.9 | 4.0 | 19.7 | 6.7
Cc1nn(CC2CC2)c(=O)n1-c1ccc(F)cc1 | -3.5 | -4.3 | -2.5 | -6.6 | -3.6 | 4.9
O=C(CNC1CCCC1)Nc1cc(Cl)ccc1[N+](=O)[O-] | -2.8 | -1.7 | 16.0 | 1.9 | 8.6 | 44.8*
COc1ccc(Cl)cc1N(CC(=O)NCCSc1ccccn1)S(=O)(=O)c1ccccc1 | -1.9 | -0.8 | -36.3 | 19.6 | 495.1 | 5.7
O=C1C2C(C(=O)N1/N=C/c1cc(Br)cc([N+](=O)[O-])c1O)C1C=CC2C12CC2 (stereo not drawn) | 7.0* | -4.3 | -1.0 | -10.6 | 2.4 | 47.4
COc1cccc(NC(=O)CSC(N)=O)c1 | -1.1 | -3.9 | -6.0 | 18.0 | -7.5 | 5.0
Cc1ccc(S(=O)(=O)/N=C2/C=C(Sc3ncn[nH]3)C(=O)c3ccccc32)cc1 | -3.2 | 2.7 | -3.2 | 95.1* | -32.5 | 29.1
Nc1cccc2nsnc12 | -2.7 | -1.8 | -1.6 | 87.6* | 1.1 | x
O=[N+]([O-])c1cc(/C=N\Nc2nccs2)ccc1O | -4.4 | -5.0 | -11.7 | 69.6* | x | 7.0
CSc1nnc2c(n1)OC(C)=Nc1ccccc1-2 | -2.4 | 10.9* | 0.5 | -8.0 | -12.0 | -8.4
COc1ccc(CNC(=O)COC(=O)c2nc3nc(C)cc(C)n3n2)cc1 | x | x | x | x | 5.7 | x
C#CCCCCCCC#CCN(C)C | -3.0 | -0.6 | 1.4 | 9.9 | 0.6 | 52.0
Cn1c2ccccc2c(=O)c2cc(NCCCN3CCOCC3)ccc21 | x | x | x | x | 1.7 | x
O=C1c2cccc3c(N4CCCCC4)ccc(c23)C(=O)N1c1ccccn1 | 5.8* | 3.3 | -5.6 | -1.8 | 1.7 | 6.4
